This is an account of results in ChEMBL document CHEMBL1145941, “Design, synthesis, and biological evaluation of indenoisoquinoline topoisomerase I inhibitors featuring polyamine side chains on the lactam nitrogen” (2003).

The test system of one assay is DU-145. Kind of assay: Cytotoxicity against human prostate DU-145 cancer cell lines. Type of assay: functional.
For the next assay, the system named is HOP-62. Put plainly: Cytotoxicity was determined in human lung HOP-62 cancer cell lines. Type of assay: functional.
For assay [1], the system named is Panel (Carcinoma cell lines). Kind of assay: Mean graph midpoint for growth inhibition of all human cancer cell lines. Type of assay: functional. The arrangement: unit: µM. Put shortly:
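Mean graph midpoint from the NCI screen, about 55 human cancer cell lines, test range 10^-8 to 10^-4 M. Computed as the average GI50 across all lines tested, with GI50 values below or above the range set to 10^-8 M or 10^-4 M.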

A further assay has as its system HCT-116. Put plainly: Cytotoxicity against human colon HCT116 cancer cell lines. Type of assay: functional.
The subject of another assay is SF-539. Put plainly: Cytotoxicity against human CNSSF-539 cancer cell lines. Type of assay: functional.
The test system of a further assay is UACC-62. Put plainly: Cytotoxicity against human melanoma UACC-62 cancer cell lines. Format: functional.
Assay [2] concerns the target T1, DNA topoisomerase 1 (Homo sapiens) (UniProt P11387).
T1 sequence (whole entry): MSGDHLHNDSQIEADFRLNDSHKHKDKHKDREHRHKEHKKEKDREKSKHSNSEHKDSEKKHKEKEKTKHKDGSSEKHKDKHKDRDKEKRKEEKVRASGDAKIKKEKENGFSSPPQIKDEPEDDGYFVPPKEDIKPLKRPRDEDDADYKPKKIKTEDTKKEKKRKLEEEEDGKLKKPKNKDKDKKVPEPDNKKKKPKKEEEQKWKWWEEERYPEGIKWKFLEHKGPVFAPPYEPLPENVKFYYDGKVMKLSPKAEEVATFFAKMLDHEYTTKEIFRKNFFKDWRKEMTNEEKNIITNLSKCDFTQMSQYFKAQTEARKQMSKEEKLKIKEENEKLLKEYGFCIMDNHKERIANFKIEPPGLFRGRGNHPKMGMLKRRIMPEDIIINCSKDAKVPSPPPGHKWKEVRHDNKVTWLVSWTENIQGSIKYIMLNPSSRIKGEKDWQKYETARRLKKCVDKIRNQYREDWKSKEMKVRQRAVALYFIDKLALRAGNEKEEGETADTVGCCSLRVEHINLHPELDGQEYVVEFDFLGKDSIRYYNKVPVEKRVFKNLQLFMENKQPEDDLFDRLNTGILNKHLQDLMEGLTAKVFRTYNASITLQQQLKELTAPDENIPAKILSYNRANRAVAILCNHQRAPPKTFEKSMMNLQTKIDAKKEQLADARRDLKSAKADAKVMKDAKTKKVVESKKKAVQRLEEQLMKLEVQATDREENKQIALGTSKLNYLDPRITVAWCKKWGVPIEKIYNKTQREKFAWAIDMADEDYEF
Put plainly: Inhibitory activity against DNA topoisomerase I; greater activity than the parent compound 1.

A further assay deals with MDA-MB-435. Kind of assay: Cytotoxicity against human breast […] cancer cell lines. Type of assay: functional.
A further assay concerns OVCAR-3. Put plainly: Cytotoxicity against human ovarian OVCAR-3 cancer cell lines. Type of assay: functional.
The next assay has as its system SN12C. Kind of assay: Cytotoxicity against human renal SN12C cancer cell lines. Format: functional.
In assay [3] the target is T1, DNA topoisomerase 1 (Homo sapiens). Kind of assay: Compound was tested for its inhibitory activity against DNA topoisomerase I; No activity.

One may read the GI50 as the concentration giving 50% growth inhibition. Consider `COc1cc2c3c(n(CCCNCC(OC)OC)c(=O)c2cc1OC)-c1cc2c(cc1C3=O)OCO2`, for which the 50% growth inhibitory concentration (GI50) with DU-145 turned out to be 540 nM; in the assay with HOP-62, 450 nM; in the assay with HCT-116 it was 180 nM; in the assay on SF-539, 6700 nM; in the assay on UACC-62, 2860 nM; in the assay with MDA-MB-435, 10800 nM. In the assay with OVCAR-3, this compound displayed a concentration for 50% growth inhibition (GI50) of 6900 nM. This compound came in with an MGM in [1] of 2.1. In [2], the Activity result is recorded as “greater activity than compound 1”.
With `COc1cc2c3c(n(CCCNCCN)c(=O)c2cc1OC)-c1cc2c(cc1C3=O)OCO2.Cl.Cl`, the concentration for 50% growth inhibition (GI50) was found to be 720 nM in the assay on DU-145; 380 nM in the assay with HOP-62; 370 nM in the assay on SN12C; 560 nM in the assay on HCT-116; 430 nM with SF-539; 650 nM in the assay with UACC-62. Also, the GI50 in the assay on MDA-MB-435 turned out to be 1600 nM; with OVCAR-3, 700 nM. This compound registered an MGM in assay [1] of 0.88. Besides, in assay [2], the Activity result is reported as “greater activity than compound 1”.
`C[C@@]1(O)C(=O)OCc2c1cc1n(c2=O)Cc2cc3ccccc3nc2-1`: the concentration for 50% growth inhibition (GI50) is less than 10 nM with DU-145; less than 10 nM in the assay with HOP-62; 20 nM in the assay on SN12C; 30 nM in the assay with HCT-116; less than 10 nM with SF-539; less than 10 nM in the assay with UACC-62. Further, the GI50 with MDA-MB-435 worked out at 40 nM; with OVCAR-3 it was 220 nM. The compound also came in with an MGM in [1] of 0.04. Further, the Activity result in [2] is reported as “greater activity than compound 1”.
`COc1cc2c3c(n(CCCNCCCN)c(=O)c2cc1OC)-c1cc2c(cc1C3=O)OCO2`: the 50% growth inhibitory concentration (GI50) in the assay with DU-145 was determined as 3100 nM; with HOP-62, 1600 nM; in the assay with SN12C it was 2300 nM; in the assay on HCT-116, 1300 nM; with SF-539, 1200 nM; in the assay with UACC-62 it was 3400 nM. In addition, the figures for the GI50 in the assay on MDA-MB-435 and in the assay on OVCAR-3 were 2500 nM and 3100 nM, respectively. The MGM in [1] was 3.2. Besides, in assay [2], the Activity entry was “greater activity than compound 1”.
As for `COc1cc2c3c(n(CCCNCCCNCCN)c(=O)c2cc1OC)-c1cc2c(cc1C3=O)OCO2.Cl.Cl.Cl`, the concentration for 50% growth inhibition (GI50) with DU-145 worked out at 52000 nM; in the assay on SN12C, 20000 nM; in the assay with HCT-116, 23000 nM; in the assay with SF-539 it was 38000 nM; in the assay with UACC-62, 37000 nM; in the assay with MDA-MB-435, 38000 nM. The compound further came in with a GI50 with OVCAR-3 of 20000 nM. In addition, the MGM in [1] is listed as 41. For the same compound, in [2], the Activity entry was “greater activity than compound 1”.
For `COc1cc2c3c(n(CCN)c(=O)c2cc1OC)-c1cc2c(cc1C3=O)OCO2.Cl`, the concentration for 50% growth inhibition (GI50) amounted to 400 nM in the assay on DU-145; 580 nM with HOP-62; 360 nM in the assay with SN12C; 68 nM with HCT-116; 1300 nM with SF-539; 140 nM in the assay with UACC-62. Moreover, it took 860 nM to inhibit growth in the assay on OVCAR-3 by half (GI50). This compound gave an MGM in assay [1] of 0.34. Moreover, in [2], the Activity entry is recorded as “greater activity than compound 1”.
For the compound `COc1cc2c3c(n(CCCNCCCNCCCN)c(=O)c2cc1OC)-c1cc2c(cc1C3=O)OCO2.Cl.Cl.Cl`, the GI50 is more than 100000 nM in the assay on DU-145; 33000 nM in the assay on SN12C; 43000 nM in the assay on HCT-116; more than 100000 nM in the assay with SF-539; 44000 nM in the assay on UACC-62; 68000 nM in the assay on MDA-MB-435. This compound also displayed a concentration for 50% growth inhibition (GI50) in the assay on OVCAR-3 of 880 nM. Further, the MGM in assay [1] was 59.
For the compound `COc1cc2c3c(n(CCCNCCCNCCCNCCCN)c(=O)c2cc1OC)-c1cc2c(cc1C3=O)OCO2.Cl.Cl.Cl.Cl`, the GI50 in the assay on DU-145 stood at 1400 nM; in the assay on HOP-62 it was 3000 nM; in the assay on SN12C, 1600 nM; in the assay on HCT-116 it was 1500 nM; with UACC-62, 1700 nM; in the assay on MDA-MB-435, 1400 nM. Also, halving of growth in the assay on OVCAR-3 (GI50) required 1600 nM. Moreover, the Activity entry in [3] is “No activity”. The same compound returned an MGM in [1] of 2.
Consider `COc1cc2c3c(n(CCCNCCNCCCN)c(=O)c2cc1OC)-c1cc2c(cc1C3=O)OCO2.Cl.Cl.Cl`, for which the GI50 came out at 4600 nM with DU-145; 2900 nM in the assay on HOP-62; 1700 nM in the assay with SN12C; 1300 nM in the assay with HCT-116; 8600 nM in the assay with SF-539; 1900 nM in the assay on UACC-62. For the same compound, the 50% growth inhibitory concentration (GI50) in the assay with MDA-MB-435 came to 3400 nM; in the assay with OVCAR-3, 8100 nM. Moreover, the MGM in [1] came out at 3.
In the case of `COc1cc2c3c(n(CCN(C)C)c(=O)c2cc1OC)-c1cc2c(cc1C3=O)OCO2.O=CO`, the GI50 in the assay with DU-145 was 1900 nM; with HOP-62 it was 1100 nM; in the assay with SN12C, 4400 nM; in the assay with HCT-116 it was 660 nM; in the assay on SF-539, 900 nM; with UACC-62, 1200 nM. Moreover, the GI50 turned out to be 6100 nM in the assay on MDA-MB-435 and 10000 nM with OVCAR-3. In addition, the MGM in assay [1] came to 3.1.
For `COc1cc2c3c(n(CCCNCCNCCN)c(=O)c2cc1OC)-c1cc2c(cc1C3=O)OCO2.Cl.Cl.Cl`, the 50% growth inhibitory concentration (GI50) with DU-145 is 1200 nM; in the assay on HOP-62, 2800 nM; in the assay with SN12C it was 2500 nM; with HCT-116 it was 900 nM; in the assay with SF-539, 550 nM; with UACC-62, 2600 nM. Moreover, the GI50 with MDA-MB-435 was 2700 nM; with OVCAR-3, 1700 nM. This compound registered an MGM in assay [1] of 2.4. The Activity entry in [2] was “greater activity than compound 1”.
On to `COc1cc2c3c(n(CCCOC(=O)C(F)(F)F)c(=O)c2cc1OC)-c1cc2c(cc1C3=O)OCO2`, for which the GI50 in the assay with DU-145 was 660 nM; in the assay with HOP-62, less than 10 nM; in the assay on SN12C, less than 10 nM; in the assay with HCT-116, 18 nM; with SF-539 it was less than 10 nM; with UACC-62, less than 10 nM. Besides, the concentration for 50% growth inhibition (GI50) with MDA-MB-435 was found to be 30 nM; in the assay on OVCAR-3, 70 nM. Moreover, the MGM in [1] is given as 0.15. In addition, the Activity entry in assay [2] was “greater activity than compound 1”.
With `COc1cc2c3c(n(C)c(=O)c2cc1OC)-c1cc2c(cc1C3=O)OCO2`, the 50% growth inhibitory concentration (GI50) with DU-145 amounted to 37000 nM; with HOP-62, 1300 nM; in the assay with SN12C it was 68000 nM; with HCT-116, 35000 nM; in the assay with SF-539, 41000 nM; in the assay on UACC-62, 4200 nM. Besides, the GI50 in the assay on MDA-MB-435 came to 96000 nM. This compound also had an MGM in assay [1] of 20.
With `COc1cc2c3c(n(CCCN(C)C)c(=O)c2cc1OC)-c1cc2c(cc1C3=O)OCO2`, the concentration for 50% growth inhibition (GI50) with DU-145 stood at 140 nM; in the assay with HOP-62 it was 18 nM; with SN12C it was 900 nM; with HCT-116 it was 120 nM; in the assay on SF-539 it was 190 nM; in the assay on UACC-62, 540 nM. The GI50 was found to be 650 nM in the assay on MDA-MB-435 and 1400 nM in the assay with OVCAR-3. In assay [1], this compound gave an MGM of 0.35. Also, the Activity entry in assay [2] is recorded as “greater activity than compound 1”.
With `COc1cc2c3c(n(CCCN(CCO)CCO)c(=O)c2cc1OC)-c1cc2c(cc1C3=O)OCO2.Cl`, the GI50 in the assay on DU-145, in the assay with HOP-62, in the assay with SN12C, with HCT-116, in the assay on SF-539 and in the assay with UACC-62 was less than 10 nM each time. Further, the GI50 is 80 nM in the assay with MDA-MB-435 and 130 nM in the assay on OVCAR-3. The compound further displayed an MGM in [1] of 0.07.
